Data set [1] deals with Madin-Darby bovine kidney (MDBK) cells. Briefly: In vitro MTT cytotoxicity assay on MDBK cells. Format: cell-based. Conditions: MDBK cells; for Maximum non-toxic concentration: highest concentration with no significant effect on cell viability. Put shortly: (§1)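 MDBK cells (NBL-1) were kept in MEM with 10% FBS and penicillin/streptomycin at 37 °C, 5% CO2, and passaged with Accutase at ~70% confluence. Cells were seeded at 2×10^4/well and grown 24 h. Test compound was added at final 0.1, 1, 10, 50 or 100 μM, with a DMSO solvent control, for 24 h. MTT was added for 2 h, formazan dissolved in 99% isopropanol, and A562 read. Viability = compound/DMSO ×100. Maximum non-toxic concentration = highest concentration with no significant viability effect. Three repeats.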

The nature of data set [2]: In vitro MTT cytotoxicity assay on MDBK cells. It counts as cell-based, bovine. The conditions noted are these: bovine, MDBK cells (NBL-1 strain). Put shortly: as §1
In general terms: Tetrazolium dyes change colour on reduction, which living cells bring about.

In the next data set the test system is E. tenella sporozoites. Put plainly: In vitro viability assay for E. tenella sporozoites. It counts as cell-based, Eimeria tenella. The conditions noted are these: 24 h, DMSO-treated group = 100%. Put shortly:
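E. tenella OPU strain oocysts were sporulated in ~0.1% potassium dichromate at 28 °C and hypochlorite-treated. Sporocysts were excysted for 1–2 h at 41 °C in HBSS with 1% taurodeoxycholic acid and 0.25% trypsin. Sporozoites at 5×10^6/ml in phenol-red-free RPMI 1640 with antibiotics got test compound (screen 100 μM; IC50 range 1–100 μM) for 24 h at 37 °C, 5% CO2. Cell Count Reagent SF was then added for 3 h. Viability was expressed relative to DMSO = 100%.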

Setting [3] is: commercially available pure compounds at 100 μM.

The structures appear in SMILES notation. Marks after values point to notes of the source that are not given here.

For the molecule `COc1cc(CCc2ccccc2O)cc(OC)c1O` [Component A-2, 4,2′-Dihydroxy-3,5-dimethoxydihydrostilbene], the “Average cell viability (%)” value in data set [1] (0.1 μM, 24 h, MTT) was 98.7%; in data set [1] (1 μM, 24 h, MTT) it was 105.9%; in data set [1] (10 μM, 24 h, MTT), 107.0%; in data set [1] (50 μM, 24 h, MTT) it was 103.4%; in data set [1] (100 μM, 24 h, MTT), 107.3%. The “Maximum non-toxic concentration” value in data set [1] is 100 µM.
In the case of `Oc1cc(O)c2c(c1)O[C@H](c1ccc(O)c(O)c1)[C@H](O)C2` [Component A-3, Epicatechin], the “Maximum non-toxic concentration” value in data set [1] amounted to 100 µM. In data set [2], the viability (usually a read-out of living cells in per cent, often relative to untreated cells) at 24 h, 0.1 µM worked out at 103%; the viability at 24 h, 1 µM was determined as 91%; the viability at 24 h, 10 µM turned out to be 92.3%; the viability at 24 h, 50 µM stood at 109%. Also, in data set [2], the viability at 24 h, 100 µM came out at 108%.
With `O=c1c(O[C@@H]2O[C@H](CO)[C@@H](O)[C@H](O)[C@H]2O)c(-c2ccc(O)c(O)c2)oc2cc(O)cc(O)c12` [Component A-4, Isoquercitrin], the “Maximum non-toxic concentration” value in data set [1] stood at 100 µM. Further, in data set [2], the viability at 24 h, 0.1 µM was 98%; the viability at 24 h, 1 µM is 110%; the viability at 24 h, 10 µM turned out to be 104%; the viability at 24 h, 50 µM came out at 109%. In addition, in data set [2], the viability at 24 h, 100 µM was 104%.
Take `Oc1cc(O)cc(/C=C/c2ccccc2)c1` [Component A-5, Pinosylvin]: the “Maximum non-toxic concentration” value in data set [1] was 100 µM. In addition, in data set [2], the viability at 24 h, 0.1 µM is 103%; the viability at 24 h, 1 µM came out at 102%; the viability at 24 h, 10 µM is 103%; the viability at 24 h, 50 µM came to 110%. In data set [2], the viability at 24 h, 100 µM turned out to be 106%.
On to `C[C@H]1[C@H](C)CC[C@]2(CO)CC[C@]3(C)C(=CC[C@@H]4[C@@]5(C)CC[C@H](O)C(C)(C)[C@@H]5CC[C@]43C)[C@H]12` [Component B-1, Uvaol], for which the “Maximum non-toxic concentration” value in data set [1] came to 10 µM. Besides, in data set [2], the viability at 24 h, 0.1 µM worked out at 95.6%; the viability at 24 h, 1 µM is 99.9%; the viability at 24 h, 10 µM was determined as 110%; the viability at 24 h, 50 µM came out at 55.9%. Also, the viability at 24 h, 100 µM in data set [2] turned out to be 36.2%.
As to `CC1(C)CC[C@]2(C)CC[C@]3(C)C(=CC[C@@H]4[C@@]5(C)CC[C@H](O)C(C)(C)[C@@H]5CC[C@]43C)[C@@H]2C1` [Component C-1, β-Amyrin], the Sporozoite viability entry in the data set with E. tenella sporozoites (natural components at 100 μM) was “no significant effect”. In data set [1], the “Maximum non-toxic concentration” value turned out to be 100 µM. Besides, in data set [2], the viability at 24 h, 0.1 µM turned out to be 78.1%; the viability at 24 h, 1 µM came out at 82.6%; the viability at 24 h, 10 µM is 88.6%; the viability at 24 h, 50 µM was 87.7%. In addition, in data set [2], the viability at 24 h, 100 µM was 82.4%.
As to `COc1ccc(-c2cc(=O)c3c(O)c(C)c(OC)cc3o2)cc1` [Component C-2, 8-Demethyleucalyptin], the “Average cell viability (%)” value is listed as 97.8% in data set [1] (0.1 μM, 24 h, MTT); 92.5% in data set [1] (1 μM, 24 h, MTT); 98.7% in data set [1] (10 μM, 24 h, MTT); 85.2* % in data set [1] (50 μM, 24 h, MTT); 80.8* % in data set [1] (100 μM, 24 h, MTT). Besides, the “Maximum non-toxic concentration” value in data set [1] amounted to 10 µM.
Regarding `O=C(CCc1ccc(O)cc1)c1c(O)cc(O[C@@H]2O[C@H](CO)[C@@H](O)[C@H](O)[C@H]2O)cc1O` [Component C-6, Trilobatin], the “Average cell viability (%)” value in data set [1] (0.1 μM, 24 h, MTT) amounted to 89.1%; in data set [1] (1 μM, 24 h, MTT) it was 90.7%; in data set [1] (10 μM, 24 h, MTT) it was 91.4%; in data set [1] (50 μM, 24 h, MTT) it was 92.9%; in data set [1] (100 μM, 24 h, MTT), 93.6%. The “Maximum non-toxic concentration” value in data set [1] is 100 µM.
In the case of `O=C(CCc1ccc(O)cc1)c1c(O)cc(O)cc1O[C@@H]1O[C@H](CO)[C@@H](O)[C@H](O)[C@H]1O` [Component C-7, Phlorhizin], the “Average cell viability (%)” value turned out to be 87.9% in data set [1] (0.1 μM, 24 h, MTT); 90.9% in data set [1] (1 μM, 24 h, MTT); 98.2% in data set [1] (10 μM, 24 h, MTT); 95.8% in data set [1] (50 μM, 24 h, MTT); 107.4% in data set [1] (100 μM, 24 h, MTT). Besides, in data set [1], the “Maximum non-toxic concentration” value was 100 µM.
Take `O=C1C[C@@H](c2ccc(O)cc2)Oc2cc(O)cc(O)c21` [Component D-1, Naringenin]: the “Maximum non-toxic concentration” value in data set [1] stood at 100 µM. Also, in data set [2], the viability at 24 h, 0.1 µM was 92.2%; the viability at 24 h, 1 µM was determined as 97.3%; the viability at 24 h, 10 µM worked out at 99.3%; the viability at 24 h, 50 µM was determined as 109%. In addition, the viability at 24 h, 100 µM in data set [2] is 107%.
Turning to `Oc1cc(O)c2c(c1)O[C@H](c1cc(O)c(O)c(O)c1)[C@@H](O)C2` [Component F-1, Gallocatechin], the “Maximum non-toxic concentration” value in data set [1] was 100 µM. In addition, in data set [2], the viability at 24 h, 0.1 µM was 80.8%; the viability at 24 h, 1 µM came to 81.4%; the viability at 24 h, 10 µM is 93.9%; the viability at 24 h, 50 µM stood at 92.6%. In addition, the viability at 24 h, 100 µM in data set [2] was 85.2%.
Turning to `COC1OC(CO)C(O)C(O)C1O` (stereo not drawn) [Component F-2, β-Methylglucoside], the “Average cell viability (%)” value in data set [1] (0.1 μM, 24 h, MTT) worked out at 99.2%; in data set [1] (1 μM, 24 h, MTT) it was 102.1%; in data set [1] (10 μM, 24 h, MTT), 104.6%; in data set [1] (50 μM, 24 h, MTT), 102.0%; in data set [1] (100 μM, 24 h, MTT) it was 104.9%. Further, in data set [1], the “Maximum non-toxic concentration” value turned out to be 100 µM.
Consider `O=c1c(O[C@@H]2O[C@@H](CO)[C@H](O)[C@H]2O)c(-c2ccc(O)c(O)c2)oc2cc(O)cc(O)c12` [Component G-1, Avicularin], for which the “Maximum non-toxic concentration” value in data set [1] is 100 µM. Besides, in data set [2], the viability at 24 h, 0.1 µM was 94.6%; the viability at 24 h, 1 µM was found to be 96.9%; the viability at 24 h, 10 µM came out at 88.5%; the viability at 24 h, 50 µM is 104%. Besides, the viability at 24 h, 100 µM in data set [2] worked out at 89.5%.
Consider `COc1cc(C)cc(O)c1` [Component H-1, 3-Methoxy-5-methylphenol], for which the “Maximum non-toxic concentration” value in data set [1] turned out to be 100 µM. For the same molecule, in data set [2], the viability at 24 h, 0.1 µM is 106%; the viability at 24 h, 1 µM worked out at 109%; the viability at 24 h, 10 µM was determined as 106%; the viability at 24 h, 50 µM is 113%. Also, in data set [2], the viability at 24 h, 100 µM is 112%.
Regarding `Cc1cc(O)cc(O)c1` [Component H-2, 5-Methylbenzene-1,3-diol], the “Maximum non-toxic concentration” value in data set [1] stood at 100 µM. Further, in data set [2], the viability at 24 h, 0.1 µM came to 92%; the viability at 24 h, 1 µM was 95.3%; the viability at 24 h, 10 µM was found to be 94.8%; the viability at 24 h, 50 µM amounted to 93.4%. Besides, in data set [2], the viability at 24 h, 100 µM worked out at 93.3%.
Regarding `C[C@@H]1O[C@@H](O[C@H]2[C@H](O)[C@@H](O)[C@H](OC[C@H]3O[C@@H](OC(=O)[C@]45CCC(C)(C)C[C@H]4C4=CC[C@@H]6[C@@]7(C)CC[C@H](O[C@@H]8OC[C@H](O)[C@H](O)[C@H]8O[C@@H]8O[C@H](CO)[C@@H](O)[C@H](O)[C@H]8O)[C@@](C)(CO)[C@@H]7CC[C@@]6(C)[C@]4(C)CC5)[C@H](O)[C@@H](O)[C@@H]3O)O[C@@H]2CO)[C@H](O)[C@H](O)[C@H]1O` [Component I-1, Cauloside G], the “Average cell viability (%)” value was determined as 100.7% in data set [1] (0.1 μM, 24 h, MTT); 103.3% in data set [1] (1 μM, 24 h, MTT); 103.7% in data set [1] (10 μM, 24 h, MTT); 97.0% in data set [1] (50 μM, 24 h, MTT); 89.4% in data set [1] (100 μM, 24 h, MTT). In addition, the “Maximum non-toxic concentration” value in data set [1] came to 100 µM.
Take `OC[C@H]1O[C@@H](Oc2ccc(O)cc2)[C@H](O)[C@@H](O)[C@@H]1O` [E−1, Arbutin]: the “Maximum non-toxic concentration” value in data set [1] was 100 µM. Further, in data set [2], the viability at 24 h, 0.1 µM was 83.1%; the viability at 24 h, 1 µM came to 86.4%; the viability at 24 h, 10 µM was 87.1%; the viability at 24 h, 50 µM is 108%. In data set [2], the viability at 24 h, 100 µM was 102%.
With `Oc1cc(O)c2c(c1)OC(c1ccc(O)c(O)c1)C(O)C2` (stereo not shown) [E−2, Catechin], the “Average cell viability (%)” value in data set [1] (0.1 μM, 24 h, MTT) was found to be 101.1%; in data set [1] (1 μM, 24 h, MTT) it was 102.5%; in data set [1] (10 μM, 24 h, MTT) it was 109.8%; in data set [1] (50 μM, 24 h, MTT) it was 104.9%; in data set [1] (100 μM, 24 h, MTT), 114.0%. Further, the “Maximum non-toxic concentration” value in data set [1] is 100 µM.
For `CC[C@@H](C(=O)[C@@H](C)[C@@H](O)[C@H](C)CCc1ccc(C)c(O)c1C(=O)O)[C@H]1O[C@](CC)([C@H]2CC[C@](O)(CC)[C@H](C)O2)C[C@@H]1C` [lasalocid, reference compound], in data set [1] (24 h, MTT), the “Concentration that significantly reduced the viability of MDBK cells” value is reported as “higher than 10 μM”. The “Maximum non-toxic concentration” value in data set [1] stood at 1 µM. Further, in data set [2], the viability at 24 h, 0.1 µM was 107%; the viability at 24 h, 1 µM worked out at 110%; the viability at 24 h, 10 µM worked out at 54.3%; the viability at 24 h, 50 µM was determined as 1.1%. Also, the viability at 24 h, 100 µM in data set [2] came out at 0.4%.
As for `C[C@H]1[C@H](C)CC[C@]2(C)CC[C@]3(C)C(=CC[C@@H]4[C@@]5(C)CC[C@H](O)C(C)(C)[C@@H]5CC[C@]43C)[C@H]12` [α-amyrin, reference compound], the Sporozoite viability result in the data set on E. tenella sporozoites (setting [3]) was “did not significantly reduce”.
Still for that read-out and setting: next, `CC1(C)CC[C@]2(C)CC[C@]3(C)C(=CC[C@@H]4[C@@]5(C)CC[C@H](O)C(C)(C)[C@@H]5CC[C@]43C)[C@@H]2C1` [β-amyrin, reference compound]: “did not significantly reduce”.

(Values after article PMC11362645 (International Journal for Parasitology: Parasites and …, 2024).)
